Screening data from PubChem BioAssay.
An excerpt weighted towards active compounds, which were near 2.1% of everything screened.
Cneo AK release = Cryptococcus neoformans lysis via adenylate kinase release; C. neoformans lysis, adenylate kinase release luminescence, 4 h; normalised: neutral wells 0, clomiphene wells 100; lysis activity, % at 15 µM; hit rate 0.2% among 360,000; AID 651654;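 active = mean lysis activity across replicates of at least 80%, whatever share of replicates individually reach that level; inactive = mean lysis activity below 80%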
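Schedule: static 4 h at 37 °C with compound, 1 h detection; system: C. neoformans cells; benchmarks: Clomiphene as positive control; buffer or medium: fresh YPD medium; measure: luminescence rise reflecting yeast cell lysis; measured by: luminescent adenylate kinase detection reagent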
XiGFP reactiv = X-chromosome reactivation activator; AID 743238; XiGFP mouse fibroblasts, % GFP-positive cells imaging, 3 d; cells co-treated with 5-aza-dC sensitizer; scaled so ellipticine positive control = 100%; hit rate 0.055% among 360,000; activation, % at 7.58 µM;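 active = mean normalized replicate activation at least 10% and every replicate at or above 10%; inconclusive = only one of the two criteria met; inactive = mean below 10% and not all replicates reach 10%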
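Material: XiGFP fibroblasts, SV40-immortalized; Buffer or medium: DMEM containing 5-aza-dC; Compound dosing: single point; Times: 3 days compound exposure.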
DENV2 CPE rescue = protects cells from dengue virus 2 cytopathic effect. CPE inhibition, % at 9.99 µM. hit rate 1.7% among 350,000. DENV2-infected cells, cytopathic effect rescue, plate reader; in the data active = CPE inhibition above about 20%, passing the limit was not always enough; inconclusive = no clear call, values can overlap the other calls; tested in BHK-21 cells
C2C12 statin = suppression of simvastatin myotoxicity; C2C12 myotubes + simvastatin, ATP luminescence, 48 h; scaled: DMSO 0, geranylgeraniol control 100; rescue of ATP level, % at 7.49 µM; hit rate 0.78% among 330,000; AID 602340;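 active = mean ATP rescue above about 67%, or every replicate alone reaching that limit, limit read from the data, passing the limit was not always enough; inconclusive = no clear call, values can overlap the other calls; inactive = mean under the limit and some replicate under it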;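 note: myotubes were challenged with 10 µM simvastatin during compound exposure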
Each line names hits and unclear results; the compound was inactive in the other large screens; ! = not confirmed by another sample.

OC[C@@H]1[C@@H](c2ccc(-c3ccccc3)cc2)[C@H]2CN(CCC(F)(F)F)CCCCN12	DENV2 CPE rescue 20 (no result: C2C12 statin)
CCC(=O)N[C@H]1C=C[C@H](CC(=O)NCC2CCCCC2)O[C@@H]1CO	Cneo AK release 88.9
COc1ccc(NC(=O)Nc2ccc3c(c2)C(=O)N([C@H](C)CO)C[C@@H](C)[C@H](CN(C)C(=O)NC(C)C)O3)cc1	none
COc1cccc(NC(=O)CN(C)C(=O)CCCc2nc3ccccc3s2)c1	DENV2 CPE rescue 25
COc1ccc(S(=O)(=O)Nc2ccc3c(c2)CC(=O)N([C@@H](C)CO)C[C@@H](C)[C@H](CN(C)Cc2ccc(Cl)c(Cl)c2)O3)cc1	C2C12 statin inconclusive
COc1ccc(NC(=O)Nc2ccc3c(c2)C(=O)N([C@@H](C)CO)C[C@H](C)[C@H](CN(C)C(=O)Nc2ccc4c(c2)OCO4)OCCCC[C@@H](C)O3)cc1	none (no result: C2C12 statin)
COc1cccc(CNC(=O)[C@@H]2[C@@H](CO)[C@@H]3Cn4c(cccc4=O)[C@H]2N3C(=O)C2CCC2)c1	none
C/C(CC1CC(COCC(C)C)OC1=O)=N\NC(N)=S (stereo unspecified)	DENV2 CPE rescue 91 (no result: Cneo AK release, C2C12 statin)
COc1ccc2c3c(n(C)c2c1)[C@H](CO)N(C(=O)c1cnccn1)CC31CCN(C(C)=O)CC1	none (no result: Cneo AK release, C2C12 statin)
COc1ccc(Br)cc1/C=N/NC(=O)c1ccco1	none (no result: Cneo AK release)
CCCCN(CCCC)S(=O)(=O)c1ccc(OC)c2ncccc12	C2C12 statin 66 (no result: XiGFP reactiv, DENV2 CPE rescue)
C[C@@H]1CN([C@H](C)CO)C(=O)Cc2cc(NS(=O)(=O)c3ccc(Cl)cc3)ccc2O[C@@H]1CN(C)Cc1ccc2c(c1)OCO2	none
COCC(=O)Nc1ccc2c(c1)C(=O)N(C)C[C@@H](OC)[C@H](C)CN(C)[C@H](C)CO2	none
COC(=O)c1cc(-c2c(-c3cc(OC)c(OC)c(OC)c3)noc2C)cc([N+](=O)[O-])c1	DENV2 CPE rescue 21
O=C(O)C[C@@H]1C[C@@H]2c3cc(NC(=O)C4CCOCC4)ccc3O[C@@H]2[C@H](CO)O1	DENV2 CPE rescue 27.6 (no result: Cneo AK release, C2C12 statin)
CCC(=O)Nc1ccc2c(c1)OC[C@@H](C)N(Cc1ccccn1)C[C@@H](C)[C@@H](OC)CN(C)C2=O	none
[N-]=[N+]=NCCCNC(=O)Nc1ccccc1	none (no result: XiGFP reactiv, C2C12 statin)
Cc1ccc(NC(=O)c2cc(-c3cc(Cl)ccc3C)n[nH]2)cc1NS(C)(=O)=O	DENV2 CPE rescue 27
C[C@H](CO)N1C[C@H](C)[C@@H](CN(C)Cc2ccncc2)OCCCC[C@H](C)Oc2ccc(N(C)C)cc2C1=O	DENV2 CPE rescue 31
Cc1ccc(NC(=O)CN(C)CC(=O)Nc2ccc(N3CCOCC3)cc2)c(C)c1	none (no result: DENV2 CPE rescue, C2C12 statin)
CCCNC(=O)C[C@H]1CC[C@@H]2[C@H](COC[C@@H](O)CN2C(=O)c2ccccn2)O1	DENV2 CPE rescue 89!
Cc1noc(C)c1S(=O)(=O)N(C)C[C@@H]1OCCCC[C@@H](C)Oc2ccc(NC(=O)c3ccccc3)cc2C(=O)N([C@H](C)CO)C[C@@H]1C	none (no result: C2C12 statin)
CC(C)NC(=O)N(C)C[C@H]1Oc2ccc(NC(=O)Cn3cnnn3)cc2C(=O)N([C@@H](C)CO)C[C@H]1C	none (no result: Cneo AK release, DENV2 CPE rescue, C2C12 statin)
Cc1ccc(S(=O)(=O)N2C[C@@H](O)COC[C@H]3O[C@@H](CC(=O)NCc4ccc5c(c4)OCO5)CC[C@@H]32)cc1	none
CCNc1nc(N)c(C(=C(C#N)C#N)c2ccccc2)s1	none (no result: XiGFP reactiv, DENV2 CPE rescue, C2C12 statin)
CCCCOc1ccc(C(=O)Oc2cc(C)[nH]c(=O)c2[N+](=O)[O-])cc1	none
C[C@@H]1CCCCO[C@H](CN(C)C(=O)Nc2ccc(F)cc2)[C@H](C)CN([C@H](C)CO)C(=O)c2cc(N(C)C)ccc2O1	none
C[C@H](CO)N1C[C@H](C)[C@H](CN(C)C(=O)Nc2cccc(F)c2)Oc2ncc(C#CCN(C)C)cc2C1=O	Cneo AK release 97
COC(=O)C1=CO[C@@H](O[C@@H]2O[C@H](CO)[C@@H](O)[C@H](O)[C@H]2O)C2C1CC(O)O[C@H]2C (stereo partly specified)	DENV2 CPE rescue 23
COc1cc(/C=N/NC(=O)COc2ccccc2[N+](=O)[O-])ccc1OC(=O)c1ccco1	DENV2 CPE rescue 26.6 (no result: Cneo AK release, C2C12 statin)
CCOc1ccc(C(=O)Oc2cc(C)[nH]c(=O)c2[N+](=O)[O-])cc1	C2C12 statin 127
Cc1noc(C)c1S(=O)(=O)Nc1ccc2c(c1)C(=O)N([C@H](C)CO)C[C@@H](C)[C@@H](CN(C)C(=O)NC1CCCCC1)O2	none
C=C(C)COc1ccc2oc(C)c(C(=O)OCCOC)c2c1	C2C12 statin 106 (no result: XiGFP reactiv, DENV2 CPE rescue)
COCC(=O)N1CC2(C1)CN(C(=O)NC1CCCC1)[C@@H](CO)c1c2c2ccc(OC)cc2n1C	DENV2 CPE rescue inconclusive (no result: Cneo AK release, C2C12 statin)
COC/C=C/C1=CC2=CC(=O)C(C)(OC(=O)c3cnc4ccccc4n3)C(=O)C2=CN1C(CO)CO (stereo unspecified)	DENV2 CPE rescue 31
CCSc1cc(C)nc2c(-c3ccc(Cl)cc3)c(C)nn12	C2C12 statin 92.6 (no result: XiGFP reactiv)
C[C@@]12CCC=C[C@H]1[C@H](c1ccc3ccccc3c1Br)N(Cc1ccccc1)C2=O	C2C12 statin 78
CN(C)CC(=O)N1[C@@H](C#N)[C@H](c2ccc(C#CC3CCCC3)cc2)[C@@H]1CO	DENV2 CPE rescue 22.8
COc1cc(NC(=O)[C@@H]2CCCN2S(=O)(=O)c2cccc3cccnc23)cc(OC)c1OC	C2C12 statin 87.1
Cc1ccccc1S(=O)(=O)N1CC[C@@H]2[C@H](CO)Nc3ccc(-c4ccccc4F)cc3[C@@H]21	DENV2 CPE rescue 43
CC(=O)NC[C@H]1[C@H](c2ccc(-c3ccccc3F)cc2)[C@H](CO)N1C(=O)C1CC1	DENV2 CPE rescue 53
C[C@@H]1CN([C@@H](C)CO)C(=O)c2cc(-c3cncnc3)cnc2O[C@H]1CN(C)C(=O)CN1CCOCC1	Cneo AK release 105
C/C=C/c1ccc([C@H]2[C@@H](CO)N(CC3CCCC3)C23CN(S(=O)(=O)CC)C3)cc1	DENV2 CPE rescue 23.1 (no result: Cneo AK release, C2C12 statin)
O=C(Cc1ccccn1)N[C@@H]1CC[C@@H](CCn2cc(-c3ccc(F)cc3)nn2)O[C@H]1CO	none (no result: Cneo AK release, C2C12 statin)
COc1ccc(NC(=O)C[C@H]2CC[C@H]3[C@@H](COc4ccc(NC(C)=O)cc4C(=O)N3C)O2)cc1	none
C[C@H]1CN([C@@H](C)CO)C(=O)c2cc(Br)cnc2O[C@@H]1CN(C)C(=O)C1CCCCC1	none
CCn1c(SCC(=O)Nc2ccc(S(=O)(=O)Nc3ccccn3)cc2)nnc1-c1ccncc1	C2C12 statin 94.7 (no result: XiGFP reactiv, DENV2 CPE rescue)
O=C(C[C@H]1C=C[C@H](NC(=O)C2CCC2)[C@@H](CO)O1)NC1CCC1	Cneo AK release 91.2
C[C@]12C(=O)N(c3ccccc3)C(=O)N1[C@H]1c3ccccc3OC[C@@H]1[C@H]2c1ccccc1	none
CO[C@H]1CN(C)C(=O)c2cc(NS(C)(=O)=O)ccc2OC[C@H](C)N(C(=O)CN(C)C)C[C@@H]1C	DENV2 CPE rescue 63.6
CCC(=O)N(C)C[C@H]1Oc2cc(C#CC(C)(C)O)ccc2S(=O)(=O)N([C@H](C)CO)C[C@@H]1C	Cneo AK release 101.0
CCn1c(SCC(=O)NCc2cccs2)nnc1-c1ccco1	C2C12 statin 105 (no result: XiGFP reactiv, DENV2 CPE rescue)
